From ChEMBL document CHEMBL1124024, “Crystal structures and pharmacologic activities of 1,4-dihydropyridine calcium channel antagonists of the isobutyl methyl 2,6-dimethyl-4-(substituted phenyl)-1,4-dihydropyridine-3,5-dicarboxylate (nisoldipine) series” (J Med Chem, 1988)
pIC50: −log10 of the molar value.

Experiments:
[1] = organism: Cavia porcellus; assay: Inhibition of tonic (slow) component of K+ depolarization response in guinea pig ileal longitudinal smooth muscle; assay type: functional; conditions: Muscle tissue
Outline: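 Longitudinal strips of terminal ileum from male guinea pigs (300-500 g) held in aerated physiologic saline under 500 mg resting tension, with isotonic recording. A control maximal response to 80 mM KCl depolarizing saline was taken, followed by washout and 30-min re-equilibration. Antagonist was then equilibrated for 30 min and the K+ response measured again. One concentration per tissue; contraction read in mm from baseline.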

[2] = biological target: Voltage-gated L-type calcium channel (Cavia porcellus); assay: Inhibition of [3H]nitrendipine binding to guinea pig ileal longitudinal smooth muscle

| Structure (SMILES) | pIC50 [1] | IC50 [2] [nM] |
| --- | --- | --- |
| CO/C(O)=C1\C(C)=NC(C)=C(C(=O)OCC(C)C)C1c1ccccc1[N+](=O)[O-] (configuration not stated) | 9.66 | – |
| CO/C(O)=C1\C(C)=NC(C)=C(C(=O)OCC(C)C)C1c1ccccc1 (configuration not stated) | 8.48 | 0.25 |
| CO/C(O)=C1\C(C)=NC(C)=C(C(=O)OCC(C)C)C1c1ccc(F)cc1 (configuration not stated) | 8.17 | 1.5 |
| CO/C(O)=C1\C(C)=NC(C)=C(C(=O)OCC(C)C)C1c1ccc(Cl)cc1 (configuration not stated) | 7.57 | 2.8 |
| CO/C(O)=C1\C(C)=NC(C)=C(C(=O)OCC(C)C)C1c1cccc(C#N)c1 (configuration not stated) | 9.57 | 0.013 |
| CO/C(O)=C1\C(C)=NC(C)=C(C(=O)OCC(C)C)C1c1cccc(OC)c1 (configuration not stated) | 8.15 | 2.3 |
| CO/C(O)=C1\C(C)=NC(C)=C(C(=O)OCC(C)C)C1c1ccccc1C(F)(F)F (configuration not stated) | 8.68 | 0.027 |
| CO/C(O)=C1\C(C)=NC(C)=C(C(=O)OCC(C)C)C1c1cccc(C(F)(F)F)c1 (configuration not stated) | 7.82 | 0.14 |
| CO/C(O)=C1\C(C)=NC(C)=C(C(=O)OCC(C)C)C1c1cccc([N+](=O)[O-])c1 (configuration not stated) | 9.23 | 0.0081 |
